system: Rattus norvegicus; assay: Antihypertensive activity in iv dosed pithed rat model assessed as inhibition of angiotensin 2-induced pressor response by gould pressure transducer-coupled grass polygraphy; format: functional; details: not given
Method in brief: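 Pithed rats had blood pressure recorded by an arterial catheter to a pressure transducer/polygraph. After about 60 min of stabilization, AngII (100 ng/kg iv) was given three times at 15 min intervals to set a basal pressor response. Compound was then given iv, followed by AngII 100 ng/kg iv. ED50 for 50% inhibition of maximal pressor response came from the dose–pressure curve.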

Question: For `CCCCc1nc(C)c(CCC(=O)N2CCCCC2)c(=O)n1Cc1ccc(-c2ccccc2-c2nnn[nH]2)cc1`, which ED50 is on record?
Answer: Its ED50 is 0.164 mg/kg.

Question: For `CCCCc1nc(C)c(CCC(=O)N2CCCC2)c(=O)n1Cc1ccc(-c2ccccc2-c2nnn[nH]2)cc1`, which ED50 is on record?
Answer: The ED50 was 0.206 mg/kg.

Question: For `CCCCc1nc(C)c(CC(=O)N2CCSCC2)c(=O)n1Cc1ccc(-c2ccccc2-c2nnn[nH]2)cc1`, which ED50 is on record?
Answer: The ED50 was 0.038 mg/kg.

Question: With `CCCCc1nc(C)c(CC(=O)N2CCC[C@H]2C(N)=O)c(=O)n1Cc1ccc(-c2ccccc2-c2nnn[nH]2)cc1` as the molecule, how does the ED50 read?
Answer: The ED50 was 0.023 mg/kg.

Question: Which ED50 does the source give for `CCCCc1nc(C)c(CCC(=O)N2CCOCC2)c(=O)n1Cc1ccc(-c2ccccc2-c2nnn[nH]2)cc1` here?
Answer: The ED50 was 0.143 mg/kg.

Question: With `CCCCc1nc(Cl)c(CO)n1Cc1ccc(-c2ccccc2-c2nnn[nH]2)cc1` [LOSARTAN] as the molecule, how does the ED50 read?
Answer: The ED50 was 0.336 mg/kg.

Question: Which ED50 does the source give for `CCCCc1nc(C)c(CC(=O)O)c(=O)n1Cc1ccc(-c2ccccc2-c2nnn[nH]2)cc1` here?
Answer: The ED50 was 0.13 mg/kg.

Question: Which ED50 does the source give for `CCCCc1nc(C)c(CCC(=O)O)c(=O)n1Cc1ccc(-c2ccccc2-c2nnn[nH]2)cc1` here?
Answer: The ED50 was 0.094 mg/kg.

Question: Which ED50 does the source give for `CCCCc1nc(C)c(CCC(=O)N2CCC[C@H]2C(=O)OC)c(=O)n1Cc1ccc(-c2ccccc2-c2nnn[nH]2)cc1` here?
Answer: The ED50 was 0.063 mg/kg.

Question: For `CCCCc1nc(C)c(CC(=O)OCC)c(=O)n1Cc1ccc(-c2ccccc2-c2nnn[nH]2)cc1`, which ED50 is on record?
Answer: Its ED50 is 0.108 mg/kg.

Question: For `CCCCc1nc(C)c(CC(=O)N2CCCCC2)c(=O)n1Cc1ccc(-c2ccccc2-c2nnn[nH]2)cc1`, which ED50 is on record?
Answer: The ED50 was 0.063 mg/kg.

Question: For `CCCCc1nc(C)c(CCC(=O)N2CCSCC2)c(=O)n1Cc1ccc(-c2ccccc2-c2nnn[nH]2)cc1`, which ED50 is on record?
Answer: The ED50 was 0.204 mg/kg.

Question: With `CCCCc1nc(C)c(CC(=O)N2CCC[C@H]2C(=O)OC)c(=O)n1Cc1ccc(-c2ccccc2-c2nnn[nH]2)cc1` as the molecule, how does the ED50 read?
Answer: Its ED50 is 0.043 mg/kg.

biological target: not listed separately; assay: Displacement of [125I]angiotensin 2 from angiotensin 2 receptor type 1 in Sprague-Dawley rat adrenal cortex membranes after 60 mins by gamma counting; format: cell membranes, Membrane; details: not given
Method in brief: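 Adrenal cortex membranes came from male Sprague–Dawley rats (200–250 g); the pellet was taken by differential centrifugation up to 100,000 g. Membranes (60–70 µg protein/assay) were suspended in 50 mM Tris–HCl, 10 mM MgCl2, 0.25% BSA, pH 7.4, with [125I]AngII (0.05 nM) and test compound (3×10^-12 to 10^-6 M, DMSO). Incubation ran 60 min at 25 °C and ended by GF/B filtration. IC50 is 50% inhibition of binding.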

Question: With `CCCCc1nc(C)c(CC(=O)N2CCN(C)CC2)c(=O)n1Cc1ccc(-c2ccccc2-c2nnn[nH]2)cc1` as the molecule, how does the IC50 read?
Answer: Its IC50 is 19 nM.

Question: Which IC50 does the source give for `CCCCc1nc(C)c(CCC(=O)N2CCCCC2)c(=O)n1Cc1ccc(-c2ccccc2-c2nnn[nH]2)cc1` here?
Answer: The IC50 was 64.7 nM.

Question: For `CCCCc1nc(C)c(CCC(=O)N2CCCC2)c(=O)n1Cc1ccc(-c2ccccc2-c2nnn[nH]2)cc1`, which IC50 is on record?
Answer: Its IC50 is 70.5 nM.

Question: With `CCCCc1nc(C)c(CC(=O)N2CCSCC2)c(=O)n1Cc1ccc(-c2ccccc2-c2nnn[nH]2)cc1` as the molecule, how does the IC50 read?
Answer: Its IC50 is 9 nM.

Question: With `CCCCc1nc(C)c(CC(=O)N2CCC[C@H]2C(N)=O)c(=O)n1Cc1ccc(-c2ccccc2-c2nnn[nH]2)cc1` as the molecule, how does the IC50 read?
Answer: The IC50 was 17 nM.

Question: Which IC50 does the source give for `CCCCc1nc(C)c(CCC(=O)N2CCOCC2)c(=O)n1Cc1ccc(-c2ccccc2-c2nnn[nH]2)cc1` here?
Answer: Its IC50 is 60 nM.

Question: Which IC50 does the source give for `CCCCc1nc(Cl)c(CO)n1Cc1ccc(-c2ccccc2-c2nnn[nH]2)cc1` [LOSARTAN] here?
Answer: Its IC50 is 80 nM.

Question: For `CCCCc1nc(C)c(CC(=O)O)c(=O)n1Cc1ccc(-c2ccccc2-c2nnn[nH]2)cc1`, which IC50 is on record?
Answer: The IC50 was 431 nM.

Question: Which IC50 does the source give for `CCCCc1nc(C)c(CCC(=O)O)c(=O)n1Cc1ccc(-c2ccccc2-c2nnn[nH]2)cc1` here?
Answer: The IC50 was 306 nM.

Question: With `CCCCc1nc(C)c(CCC(=O)N2CCC[C@H]2C(=O)OC)c(=O)n1Cc1ccc(-c2ccccc2-c2nnn[nH]2)cc1` as the molecule, how does the IC50 read?
Answer: Its IC50 is 58.5 nM.

Question: With `CCCCc1nc(C)c(CC(=O)OCC)c(=O)n1Cc1ccc(-c2ccccc2-c2nnn[nH]2)cc1` as the molecule, how does the IC50 read?
Answer: Its IC50 is 66.2 nM.

Question: For `CCCCc1nc(C)c(CC(=O)N2CCCCC2)c(=O)n1Cc1ccc(-c2ccccc2-c2nnn[nH]2)cc1`, which IC50 is on record?
Answer: The IC50 was 63.3 nM.

Question: With `CCCCc1nc(C)c(CCC(=O)N2CCSCC2)c(=O)n1Cc1ccc(-c2ccccc2-c2nnn[nH]2)cc1` as the molecule, how does the IC50 read?
Answer: Its IC50 is 28 nM.

Question: For `CCCCc1nc(C)c(CC(=O)N2CCC[C@H]2C(=O)OC)c(=O)n1Cc1ccc(-c2ccccc2-c2nnn[nH]2)cc1`, which IC50 is on record?
Answer: Its IC50 is 59.3 nM.

species on record: Rattus norvegicus; assay: Displacement of [125I]angiotensin 2 from angiotensin 2 receptor type 1 in Sprague-Dawley rat adrenal cortex membranes at 10 uM after 60 mins by gamma counting; format: cell membranes; details: Membrane

Question: With `CCCCc1nc(C)c(CC(=O)O)c(=O)n1Cc1ccc(-c2ccccc2-c2nnn[nH]2)cc1` as the molecule, how does the inhibition read?
Answer: The inhibition was 3.65%.

Question: For `CCCCc1nc(C)c(CCC(=O)O)c(=O)n1Cc1ccc(-c2ccccc2-c2nnn[nH]2)cc1`, which inhibition is on record?
Answer: Its inhibition is 27.9%.

Question: For `CCCCc1nc(C)c(CC(=O)N2CCCCC2)c(=O)n1Cc1ccc(-c2ccccc2-c2nnn[nH]2)cc1`, which inhibition is on record?
Answer: Its inhibition is 71.7%.

Source: ChEMBL document CHEMBL1949566 (Bioorg Med Chem Lett, 2012)
